Measured values from the RNAGym collection of RNA variant scans (doi:10.1126/science.aae0568).
Variants at the floor of the assay were thinned out.

B1: tRNA (parent)
chain: GUUCCGUUGGCGUAAUGGUAACGCGUCUCCCUCCUAAGGAGAAGACUGCGGGUUCGAGUCCCGUACGGAACG

Variants of: B1
Experiment: yeast fitness relative to wild type (ratio to wild type); higher = fitter; tRNA-Arg(CCU), competitive growth, 37 C, YPD
Procedure, shortened: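 Variants of the tRNA-Arg(CCU) gene, chemically synthesised with a 3% per-site mutation rate at 69 sites, were placed at the native genomic locus in Saccharomyces cerevisiae. The pooled strains were competed in YPD at 37°C for 24 hours in six parallel replicates. Gene amplicons from the start population and from each end population were read by 100-nucleotide paired-end sequencing. Darwinian fitness relative to wild type came from changes in genotype frequencies; genotypes needed ≥ 100 starting reads, and estimates < 0.5 were set to 0.5.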
Work on U2C G56A yielded a yeast fitness of 1.02. A15G U32A G38A G52A C66U gave a yeast fitness of at most 0.5. Variant U8C A15C A20U has a yeast fitness of 0.544. C4G A40U C46U G67U showed a yeast fitness of 0.602. G12A A14G A20G G63A gave a yeast fitness of at most 0.5. C11A C24G C34G gave a yeast fitness of at most 0.5. Variant A57G G63A has a yeast fitness of 0.879. With C5U U19G C46U A69C the yeast fitness was at most 0.5. G18A A57U A70C gave a yeast fitness of 0.536. C5U G23A C46G C49G gave a yeast fitness of at most 0.5. For C11U C29U C60G A70G, the yeast fitness was at most 0.5. Work on U2A C31G C60G U64G yielded a yeast fitness of 0.532. C33U A37U C62U showed a yeast fitness of at most 0.5. With U3C A20U C30U A37G A70C the yeast fitness was 0.708. Work on C30A A42G G44A yielded a yeast fitness of 0.704. With A20U A21G C22A G48A C49G the yeast fitness was at most 0.5. G6A C27A C60A U64A gave a yeast fitness of at most 0.5. C5U A15C C27U C29U A57C gave a yeast fitness of at most 0.5. C24U C31G G50A U64C gave a yeast fitness of at most 0.5. Work on U2A U13A C24A C30A yielded a yeast fitness of at most 0.5. Work on G9C G23A A40C C55G yielded a yeast fitness of 0.549. For C5G U8G C11G C49A G52C, the yeast fitness was at most 0.5. U3A A14C C46G showed a yeast fitness of at most 0.5. Work on U8A G10A G67C A69U yielded a yeast fitness of at most 0.5. Variant G18C A69C has a yeast fitness of 0.642. Variant C22A C34G has a yeast fitness of 0.686. In the case of C11U C22G C29G G41A U54A U64G, the yeast fitness is reported as at most 0.5. Variant C11U U54A C62U has a yeast fitness of at most 0.5. Work on G9A A45C U64C A65C yielded a yeast fitness of 0.648. With A20U C31G G38A C61A G63A the yeast fitness was at most 0.5. With C29U C34G the yeast fitness was 0.603. U8A A65C gave a yeast fitness of 0.837. With C5U A37G U47G A69G the yeast fitness was at most 0.5. For C24G G25A G48A, the yeast fitness was 0.697. Variant A14G A37U C61A has a yeast fitness of at most 0.5. G23A G39C A40G gave a yeast fitness of at most 0.5. Variant C24A A42U G44A has a yeast fitness of 0.581. C22G A42C C60G gave a yeast fitness of at most 0.5. With U7C A65U the yeast fitness was 0.849. In the case of G6A A20U C27U A57U, the yeast fitness is reported as at most 0.5. For U2A U8A C29G C60U C62A, the yeast fitness was at most 0.5. Work on C5G A14U G67A yielded a yeast fitness of 0.612. In the case of G48A C49U, the yeast fitness is reported as 0.97. For A15U G23A G68C, the yeast fitness was at most 0.5. In the case of C33U G41C, the yeast fitness is reported as 0.708. Work on C46G C61A A65C yielded a yeast fitness of at most 0.5. In the case of G18A C49G, the yeast fitness is reported as 0.74. A14U A37G G44C A45C G50A C55G C66A showed a yeast fitness of 0.539. G9A U13A C46U showed a yeast fitness of 0.708. In the case of G12A C66G, the yeast fitness is reported as 0.79. C5U A14G gave a yeast fitness of 0.77. With C5U G10C A21U C22U U32C C46U the yeast fitness was at most 0.5. C4G U16G U19C A21C C49U G50A showed a yeast fitness of 0.621. With U19C A20C A21U G56A A69C the yeast fitness was at most 0.5. For C22U C27G G41A C55U, the yeast fitness was at most 0.5. With C4U A45U A69C the yeast fitness was 0.79. Work on C27G A42C C62G yielded a yeast fitness of 0.561. Work on A37C C46G C62G yielded a yeast fitness of 0.654. For C4U C24A C60A, the yeast fitness was 0.724. With A37C G39C C55U C61A the yeast fitness was 0.532. For A14U A43U A45G, the yeast fitness was 0.634. Variant C4G A36G U59C has a yeast fitness of 0.667. U3A A21C C24G C62G A70G showed a yeast fitness of at most 0.5. C22U G52A gave a yeast fitness of 0.675. Work on G25C C27A C31G yielded a yeast fitness of at most 0.5. Work on C5G U13G C29U A40G C60U A65G C66U yielded a yeast fitness of at most 0.5. For C22U U47A C60U G67C A69U, the yeast fitness was at most 0.5. Work on G6C G9A G48C G51C U53A C66A yielded a yeast fitness of at most 0.5. With U3G C27U the yeast fitness was 0.798. C22U C46U G51C showed a yeast fitness of at most 0.5. G12A A20U C27A U32C C55U G68A showed a yeast fitness of at most 0.5. Variant C5U C27U A37C C60A has a yeast fitness of 0.546. C4A A21C C22U G50C showed a yeast fitness of 0.617. In the case of C4U C30G C46U G52A A65C, the yeast fitness is reported as at most 0.5. For U7C C11G C30G C33A A57C C61A, the yeast fitness was at most 0.5. With G9A A43G the yeast fitness was 0.987. Work on U16A C29G C31G C55A C62U A69C yielded a yeast fitness of at most 0.5. Work on U8A U13C yielded a yeast fitness of 0.747. Variant C24G A40C U64A A65C has a yeast fitness of at most 0.5. Variant U7A G12C C27G C31A C46A G56C has a yeast fitness of 0.587. G58C A70U gave a yeast fitness of 1. Work on G10A A20G C46U G50U C55U yielded a yeast fitness of at most 0.5. In the case of U3C C55G G68C, the yeast fitness is reported as at most 0.5.
